Results on three compounds are retold here after publication PMC4109633 (Drug Design, Development and Therapy, 2014).

Marks after values point to notes of the source that are not given here.

The test system of data set [1] is Salmonella typhimurium TA1535. In words: Ames Salmonella/microsomal mutagenicity assay. The data set is classed as cell-based. To be noted: presence of S9 mix, spontaneous 67.0±6.1.
Data set [2] relates to Salmonella typhimurium TA1535. The data set can be described thus: Antimutagenicity assay against sodium azide. Type of data set: cell-based. To be noted: for NaN3 mutagenicity (revertant colonies/plate; mean ± SEM): NaN3 2 μg/plate, spontaneous 29.3±5.3; for Mutant frequency (sodium azide): mutant colonies/viable colonies. In a few lines:
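TA1535 was exposed to test compound at 10 or 20 µM with NaN₃ (2 µg/plate) in two schemes. In pre-exposure, compound and bacteria were shaken 30 min at 37°C before mutagen was added. In co-exposure, bacteria, mutagen and compound were incubated together 30 min at 37°C. Cells were then plated on minimal glucose agar, and revertants counted at 48 h, in triplicate. Mutant frequency = mutant colonies/viable colonies.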

Data set [3] deals with Salmonella typhimurium TA1535. The data set can be described thus: Cytotoxicity in liquid medium. Type of data set: cell-based. To be noted: mean ± SEM. Summed up: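 TA1535 was grown in broth microdilution with test compound at 25, 50 or 100 µM. Viability was expressed as % of untreated control (mean ± SEM), triplicate.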
Data set [4] has as its system Salmonella typhimurium TA1535. In words: Antimutagenicity assay against benzo[a]pyrene with S9 mix. The data set is classed as cell-based. As to conditions: for B[a]P mutagenicity (revertant colonies/plate; mean ± SEM): B[a]P 20 μM + S9 mix, spontaneous 105.0±13.1; for Mutant frequency (benzo[a]pyrene): mutant colonies/viable colonies.
A further data set concerns G-quadruplex DNA. As to conditions: cited from earlier work.

With `Cl.N=C(N)c1ccc(-c2ccc(-c3cccs3)o2)c(F)c1` [Compound 5c, 3-Fluoro-4-(5-(thiophen-2-yl)furan-2-yl)benzamidine hydrochloride salt], the “Fluoroarylbichalcophene mutagenicity (revertant colonies/plate; mean ± SEM)” value turned out to be 70.0±5.9 revertant colonies/plate in data set [1] (10 μM) and 66.0±3.5 revertant colonies/plate in data set [1] (20 μM). Further, the “NaN3 mutagenicity (revertant colonies/plate; mean ± SEM)” value in data set [2] (co-exposure, 10 μM) came out at 25.7±1.8 revertant colonies/plate; in data set [2] (co-exposure, 20 μM), 24.0±3.0 revertant colonies/plate; in data set [2] (pre-exposure, 10 μM), 102.0±7.2 revertant colonies/plate; in data set [2] (pre-exposure, 20 μM) it was 33.3±8.7 revertant colonies/plate. The “Mutant frequency (sodium azide)” value in data set [2] (co-exposure, 10 μM) was 0.48; in data set [2] (co-exposure, 20 μM) it was 0.47; in data set [2] (pre-exposure, 10 μM), 1.91; in data set [2] (pre-exposure, 20 μM), 0.65. For the same compound, the “Antimutagenic potential against NaN3” value in data set [2] (pre-exposure, only at 20 μM) is “strong (40% or more reduction means strong antimutagenic activity)”. Moreover, the “Viability at fluoroarylbichalcophene concentrations (% of control)” value in data set [3] (25 μM) is 71.3±6.4 % of control; in data set [3] (50 μM), 58.7±4.2 ^a % of control; in data set [3] (100 μM) it was 28.7±3.0 ^a % of control. Also, the “B[a]P mutagenicity (revertant colonies/plate; mean ± SEM)” value in data set [4] (co-exposure, 10 μM) amounted to 110.7±10.5 revertant colonies/plate; in data set [4] (co-exposure, 20 μM) it was 111.0±10.2 revertant colonies/plate; in data set [4] (pre-exposure, 10 μM) it was 148.7±9.8 revertant colonies/plate; in data set [4] (pre-exposure, 20 μM) it was 124.0±5.3 revertant colonies/plate. The “Mutant frequency (benzo[a]pyrene)” value in data set [4] (pre-exposure, 10 μM) turned out to be 2.23; in data set [4] (pre-exposure, 20 μM) it was 2.02.
`Cl.N=C(N)c1ccc(-c2ccc(-c3cccs3)o2)cc1F` [Compound 5d, 2-Fluoro-4-(5-(thiophen-2-yl)furan-2-yl)benzamidine hydrochloride salt]: the figures for the “Fluoroarylbichalcophene mutagenicity (revertant colonies/plate; mean ± SEM)” value in data set [1] (10 μM) and in data set [1] (20 μM) were 65.0±7.0 revertant colonies/plate and 67.7±6.0 revertant colonies/plate, respectively. Also, the “NaN3 mutagenicity (revertant colonies/plate; mean ± SEM)” value in data set [2] (co-exposure, 10 μM) is listed as 43.3±6.8 revertant colonies/plate; in data set [2] (co-exposure, 20 μM) it was 20.0±1.0 revertant colonies/plate; in data set [2] (pre-exposure, 10 μM), 65.0±5.0 revertant colonies/plate; in data set [2] (pre-exposure, 20 μM), 44.3±4.5 revertant colonies/plate. Moreover, the “Mutant frequency (sodium azide)” value was found to be 0.76 in data set [2] (co-exposure, 10 μM); 0.40 in data set [2] (co-exposure, 20 μM); 1.14 in data set [2] (pre-exposure, 10 μM); 0.88 in data set [2] (pre-exposure, 20 μM). The “Viability at fluoroarylbichalcophene concentrations (% of control)” value is recorded as 105.7±4.6 % of control in data set [3] (25 μM), 65.3±3.9 ^a % of control in data set [3] (50 μM) and 49.3±3.8 ^a % of control in data set [3] (100 μM). For the same compound, the “B[a]P mutagenicity (revertant colonies/plate; mean ± SEM)” value in data set [4] (co-exposure, 10 μM) is 109.7±8.3 revertant colonies/plate; in data set [4] (co-exposure, 20 μM), 101.0±6.0 revertant colonies/plate; in data set [4] (pre-exposure, 10 μM), 261.0±8.5 revertant colonies/plate; in data set [4] (pre-exposure, 20 μM) it was 216.7±14.3 revertant colonies/plate. The “Mutant frequency (benzo[a]pyrene)” value in data set [4] (pre-exposure, 10 μM) is 4.19; in data set [4] (pre-exposure, 20 μM), 3.28.
Consider `N=C(N)c1ccc(-c2ccc(-c3ccc(C(=N)N)o3)o2)cc1` [Compound I, 5′-(4-amidinophenyl)-2,2′-bifuran-5-carboxamidine], for which the “Recognition of G-quadruplex DNA” value with G-quadruplex DNA is reported as “recognize G-quadruplex DNA”.
